Experiments:
Assay in all cases: Cell viability
Settings in all cases: Ac-peptide, up to 20 μM, 24 h, CellTiter-Glo
[1] = system: OCI-AML3 cells; assay type: cell-based
In short: (§1)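 Cells in OptiMEM with penicillin/streptomycin: MEFs (wild-type or Bax−/−Bak−/−) at 2.5 × 10^3 per well, adhered overnight and washed; OCI-AML3 at 1 × 10^4 per well. Serial dilutions of peptide from a 10 mM DMSO stock, or vehicle, were applied for 2 h at 37 °C serum-free, then FBS was added to 10%. CellTiter-Glo luminescence was read 24 h post-treatment.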

[2] = system: wild-type MEFs; assay type: cell-based, mouse
In short: as §1

[3] = system: Bax−/−Bak−/− (DKO) MEFs; assay type: cell-based, mouse
In short: as §1

BIM BH3_2: unmodified BIM BH3 domain peptide, amino acids 145–164; N-terminal cap depends on the assay
no effect: Effect on viability of OCI-AML3 cells (in words) [1] | Effect on viability of wild-type MEFs (in words) [2] | Effect on viability of Bax−/−Bak−/− (DKO) MEFs (in words) [3]
